Test results from ChEMBL document CHEMBL1154198, “Chemical genetics of Plasmodium falciparum” (Nature, 2010).

Experiments:
Plasmodium falciparum [1] = assay: ST_JUDE: Cytotoxicity against Plasmodium falciparum K1; assay type: functional, organism-based
Procedure, shortened: (§1)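 Asexual P. falciparum grown in human erythrocytes, exposed to compounds for 72 h, and growth read as the DNA quantity in treated versus control cultures. Dose-response run at 12 concentrations from 10 μM to 5 nM.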

[2] = ST_JUDE: Cytotoxicity using luciferase to measure ATP as an indicator of the viability of human epithelial hepatocellular carcinoma cells (HepG2); assay type: toxicity, cell-based
Plasmodium falciparum [3] = assay: ST_JUDE: Cytotoxicity against Plasmodium falciparum W2; assay type: functional, organism-based
[4] = ST_JUDE: Cytotoxicity using luciferase to measure ATP as an indicator of the viability of human epithelial embryonic kidney cells (HEK293); assay type: toxicity, cell-based
Plasmodium falciparum [5] = assay: ST_JUDE: Cytotoxicity against Plasmodium falciparum Dd2; assay type: functional, organism-based
[6] = ST_JUDE: Cytotoxicity using luciferase to measure ATP as an indicator of the viability of human Burkitt''s lymphoma lymphoblast cells (Raji); assay type: toxicity, cell-based
Plasmodium falciparum [7] = assay: ST_JUDE: Cytotoxicity against Plasmodium falciparum D10 transfected with yeast DHOD; assay type: functional, organism-based
Plasmodium falciparum [8] = assay: ST_JUDE: Plasmodium falciparum K1 EC50 (uM) as measured by SYBR green dye; assay type: functional, organism-based
Plasmodium falciparum [9] = assay: ST_JUDE: Cytotoxicity against Plasmodium falciparum 3D7; assay type: functional, organism-based; procedure, shortened: as §1
[10] = ST_JUDE: Cytotoxicity using luciferase to measure ATP as an indicator of the viability of human foreskin fibroblast cells (BJ); assay type: toxicity, cell-based
Plasmodium falciparum [11] = assay: ST_JUDE: Plasmodium falciparum 3D7 EC50 (uM) as measured by SYBR green dye; assay type: functional, organism-based
Plasmodium falciparum [12] = assay: ST_JUDE: Cytotoxicity against Plasmodium falciparum SB-A6; assay type: functional, organism-based
Plasmodium falciparum [13] = assay: ST_JUDE: Cytotoxicity against Plasmodium falciparum V1/S; assay type: functional, organism-based
Leishmania major = assay: ST_JUDE: Cytotoxicity using Alamar Blue to measure viability of Leishmania major; assay type: functional, organism-based
Procedure, shortened: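 L. major promastigotes; drug susceptibility read with Alamar Blue.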

Trypanosoma brucei = assay: ST_JUDE: Cytotoxicity using luciferase to measure ATP as an indicator of the viability of Trypanosoma brucei; assay type: functional, organism-based
Toxoplasma gondii = assay: ST_JUDE: Growth inhibition of to Toxoplasma gondii, in human U-2OS cells, as measured by luciferase.; assay type: functional, organism-based; conditions: RH, U2OS
Procedure, shortened: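 T. gondii parasites engineered to express luciferase; drug sensitivity read by luminescence.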

| Structure (SMILES) | EC50 (Plasmodium falciparum [1]) | EC50 [2] | EC50 (Plasmodium falciparum [3]) | EC50 [4] | EC50 (Plasmodium falciparum [5]) | EC50 [6] | EC50 (Plasmodium falciparum [7]) | EC50 (Plasmodium falciparum [8]) | EC50 (Plasmodium falciparum [9]) | EC50 [10] | EC50 (Plasmodium falciparum [11]) | EC50 (Plasmodium falciparum [12]) | EC50 (Plasmodium falciparum [13]) | EC50 (Leishmania major) | EC50 (Trypanosoma brucei) | EC50 (Toxoplasma gondii) |
| --- | --- | --- | --- | --- | --- | --- | --- | --- | --- | --- | --- | --- | --- | --- | --- | --- |
| CCN(CC)CCCOC(=O)c1c(C)oc2cc3c(C(=O)OCCCN(CC)CC)c(C)oc3cc12 | 2890 nM | 4710 nM | 790 nM | 29200 nM | 273 nM | 23700 nM | 1730 nM | 1270 nM | 2140 nM | > 38900 nM | 538 nM | 537 nM | > 9980 nM | > 16600 nM | 5220 nM | 10900 nM |
| CCO/C(O)=C1\C(C)=NC2=C(C(=O)CC(c3ccc(OC)c(OC)c3)C2)C1c1cccc(Cl)c1 (stereo not drawn) | 487 nM | > 41900 nM | 1800 nM | > 41900 nM | 1480 nM | > 41900 nM | 531 nM | 226 nM | 831 nM | > 41900 nM | 716 nM | 335 nM | 902 nM | > 17900 nM | 16700 nM | > 22900 nM |
| CC(C)CN1C(=O)c2ccccc2C(C(=O)Nc2ccc(F)c(Cl)c2)C1c1cccs1 (stereo not drawn) | 421 nM | 38100 nM | 152 nM | > 42300 nM | 421 nM | > 42300 nM | 1310 nM | 173 nM | 378 nM | > 42300 nM | 89.7 nM | 1390 nM | 1680 nM | > 18100 nM | 2620 nM | > 23200 nM |
| O=[N+]([O-])c1ccc2c(c1)c1ccccc1n2Cc1ccccc1O | 1070 nM | > 35300 nM | 3700 nM | > 35300 nM |  | 18200 nM | 1800 nM | 1250 nM | 1300 nM | > 35300 nM | 1260 nM | 2320 nM | > 9060 nM | > 15100 nM | 24500 nM | > 19300 nM |
| CCN1/C(=C/c2cccc[n+]2C)C=Cc2cc(C)ccc21 | 1890 nM | > 32200 nM | > 8270 nM | > 32200 nM | 1700 nM | > 32200 nM | 1540 nM | 325 nM | 1500 nM | > 32200 nM | 439 nM | 2050 nM | > 8270 nM | 107 nM | 7210 nM | > 17600 nM |
| CN(C)c1cc[n+](CC(=O)c2ccc(Br)cc2)cc1 | 2610 nM | > 30800 nM | > 7920 nM | > 30800 nM | 1030 nM | > 30800 nM | 4300 nM | 1500 nM | 1610 nM | > 30800 nM | 1090 nM | > 7920 nM | > 7920 nM | > 13200 nM | > 29600 nM | > 16900 nM |
| CC(=O)c1cccc(NC(=O)C2c3ccccc3C(=O)N(CC(C)C)C2c2cccs2)c1 (stereo not drawn) | 358 nM | > 43200 nM | > 11100 nM | > 43200 nM | 392 nM | > 43200 nM | 411 nM | 284 nM | 363 nM | > 43200 nM | 196 nM | 414 nM | 371 nM | > 18500 nM | 5850 nM | > 23700 nM |
| CC(C)CN1C(=O)c2ccccc2C(C(=O)Nc2cccc(C(F)(F)F)c2)C1c1cccs1 (stereo not drawn) |  | 37700 nM |  | > 47200 nM |  | > 47200 nM |  |  |  | > 47200 nM |  |  |  | > 20200 nM | 3300 nM | > 25900 nM |
| CCOC(=O)C1=C(C)N=c2s/c(=C\c3cc(Cl)ccc3O)c(=O)n2C1c1ccc(N(C)C)cc1 (stereo not drawn) | 446 nM | > 18200 nM | > 4680 nM | > 18200 nM | 1820 nM | > 18200 nM | > 4680 nM | 1000 nM | > 4680 nM | > 18200 nM | > 15000 nM | 2690 nM | 235 nM | > 7800 nM | 6200 nM | > 9980 nM |
| CCOC(=O)c1cnc2c(OC)cccc2c1Nc1ccc(OC)c(OC)c1 | 651 nM | > 45100 nM | 2700 nM | > 45100 nM | 676 nM | > 45100 nM | > 11600 nM | 804 nM | 476 nM | > 45100 nM | 858 nM | > 11600 nM | 865 nM | > 19300 nM | > 43200 nM | > 24700 nM |
| CC(C)NCC(O)Cn1c2ccc(Cl)cc2c2cc(Cl)ccc21 (stereo not drawn) | 477 nM | 7620 nM | 122 nM | 17700 nM | 238 nM | 20900 nM | 626 nM | 140 nM | 1800 nM | > 41600 nM | 270 nM | 656 nM | 4840 nM | > 17800 nM | 861 nM | > 22800 nM |
| CO/C(O)=C1\C(C)=NC2=C(C(=O)CC(c3ccc(OC)c(OC)c3)C2)C1c1ccc(F)cc1 (stereo not drawn) | 272 nM | > 46300 nM | 208 nM | > 46300 nM | 456 nM | > 46300 nM | 182 nM | 108 nM | 236 nM | > 46300 nM | 122 nM | 178 nM | 409 nM | > 19800 nM | 25200 nM | > 25300 nM |
| COc1cccc(NC(=O)C2c3ccccc3C(=O)N(CC(C)C)C2c2cccs2)c1 (stereo not drawn) |  | > 40800 nM |  | > 40800 nM |  | > 40800 nM |  |  |  | > 40800 nM | 175 nM |  |  | > 17500 nM | 7540 nM | > 22300 nM |
| C=CCN1C=CC=C/C1=C\c1sc2ccccc2[n+]1C | 940 nM | > 35400 nM | 6160 nM | > 35400 nM |  | 8340 nM | 5690 nM | 1200 nM | 1190 nM | > 35400 nM | 1990 nM | 2980 nM | > 9080 nM | 50.3 nM | 10700 nM | > 19400 nM |
| CCCO/C(O)=C1\C(C)=NC2=C(C(=O)CC(c3ccccc3OC)C2)C1c1ccc([N+](=O)[O-])cc1 (stereo not drawn) |  |  |  |  |  |  |  | 1150 nM |  |  | 759 nM |  |  |  |  |  |
| COc1ccc(OCC(O)CN2CCN(c3ccc(OC)cc3)CC2)cc1 (stereo not drawn) |  |  |  |  |  |  |  | > 15000 nM |  |  | > 15000 nM |  |  |  |  |  |
| CCCC(=O)N1CCN(c2ccc(NC(=O)c3cccc(OCC)c3)cc2Cl)CC1 |  |  |  |  |  |  |  | > 15000 nM |  |  | > 15000 nM |  |  |  |  |  |
| C=CCNC(=S)N1CCc2cc(OC)c(OC)cc2C1c1ccccc1 (stereo not drawn) |  |  |  |  |  |  |  | 3730 nM |  |  | 3850 nM |  |  |  |  |  |
